This note sets out measurements from ChEMBL document CHEMBL2346584, “Microwave assisted nano (ZnO-TiO2) catalyzed synthesis of some new 4,5,6,7-tetrahydro-6-((5-substituted-1,3,4-oxadiazol-2-yl)methyl)thieno[2,3-c]pyridine as antimicrobial agents” (2013).

As a reminder, the MIC is the least concentration at which growth counts as inhibited. A low value points to inhibition by little substance.

≈ marks a conversion by molar mass, not a printed value. Calls of active or inactive are those of the source. No cut-off for these calls is given here.

The test system of one assay is Staphylococcus aureus. Put plainly: Antibacterial activity against Staphylococcus aureus NCIM 2901 by agar method. Type of assay: functional. The method in brief:
(§1)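 Read-out was the minimum inhibitory concentration (MIC), determined by the standard agar method. Ciprofloxacin and ampicillin served as reference antibacterial standards.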

In the next assay the test system is Candida albicans. Put plainly: Antifungal activity against Candida albicans NCIM 3471 by agar method. Type of assay: functional. The essentials:
(§2)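 MIC values were obtained with the standard agar method, with miconazole as the reference antifungal standard.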

Another assay deals with Escherichia coli. The assay is described as follows: Antibacterial activity against Escherichia coli NCIM 2256 by agar method. Type of assay: functional. The essentials: as §1
The subject of a further assay is Aspergillus niger. Put plainly: Antifungal activity against Aspergillus niger NCIM 1196 by agar method. Type of assay: functional. The essentials: as §2
For assay [1], the system named is Bacillus subtilis. Put plainly: Antibacterial activity against Bacillus subtilis NCIM 2063 up to 400 ug/ml by agar method. The class given is functional, organism-based. The essentials: as §1
In assay [2] the test system is Pseudomonas aeruginosa. Put plainly: Antibacterial activity against Pseudomonas aeruginosa NCIM 2036 up to 400 ug/ml by agar method. The class given is functional, organism-based. The method in brief:
as §1

The subject of assay [3] is Bacillus subtilis. Put plainly: Antibacterial activity against Bacillus subtilis NCIM 2063 by agar method. The class given is functional. The essentials:
as §1

For assay [4], the system named is Pseudomonas aeruginosa. Put plainly: Antibacterial activity against Pseudomonas aeruginosa NCIM 2036 by agar method. Type of assay: functional. The method in brief: as §1

`Oc1ccc(-c2nnc(CN3CCc4ccsc4C3)o2)cc1`: the MIC worked out at 175 µg/mL (≈ 558 µM) against Staphylococcus aureus, 60 µg/mL (≈ 191 µM) against Candida albicans, 175 µg/mL (≈ 558 µM) against Escherichia coli and 140 µg/mL (≈ 447 µM) in the assay on Aspergillus niger. Further, the result with Bacillus subtilis [1] and in the assay with Pseudomonas aeruginosa [2] was inactive.
With `c1csc(-c2nnc(CN3CCc4ccsc4C3)o2)c1`, the MIC in the assay on Bacillus subtilis [3] came to 50 µg/mL (≈ 165 µM); against Staphylococcus aureus, 75 µg/mL (≈ 247 µM); in the assay with Candida albicans, 40 µg/mL (≈ 132 µM); against Escherichia coli, 25 µg/mL (≈ 82.4 µM); against Aspergillus niger it was 80 µg/mL (≈ 264 µM); against Pseudomonas aeruginosa [4] it was 150 µg/mL (≈ 494 µM).
Consider `c1ccc(-c2nnc(CN3CCc4ccsc4C3)o2)nc1`, for which the MIC is 100 µg/mL (≈ 335 µM) in the assay on Bacillus subtilis [3]; 50 µg/mL (≈ 168 µM) against Staphylococcus aureus; 40 µg/mL (≈ 134 µM) in the assay with Candida albicans; 50 µg/mL (≈ 168 µM) in the assay with Escherichia coli; 60 µg/mL (≈ 201 µM) in the assay with Aspergillus niger; 150 µg/mL (≈ 503 µM) against Pseudomonas aeruginosa [4].
Turning to `Oc1ccc(-c2nnc(CN3CCc4ccsc4C3)o2)cc1O`, the minimal inhibitory concentration (MIC) against Staphylococcus aureus stood at 100 µg/mL (≈ 304 µM); against Candida albicans it was 40 µg/mL (≈ 121 µM); against Escherichia coli, 125 µg/mL (≈ 379 µM); in the assay on Aspergillus niger, 100 µg/mL (≈ 304 µM). In addition, the outcome in the assay with Bacillus subtilis [1] and in the assay on Pseudomonas aeruginosa [2] was inactive.
Consider `c1c[nH]c(-c2nnc(CN3CCc4ccsc4C3)o2)c1`, for which the MIC with Bacillus subtilis [3] stood at 100 µg/mL (≈ 349 µM); with Staphylococcus aureus, 75 µg/mL (≈ 262 µM); in the assay with Candida albicans, 60 µg/mL (≈ 210 µM); against Escherichia coli it was 50 µg/mL (≈ 175 µM); in the assay on Aspergillus niger it was 120 µg/mL (≈ 419 µM); in the assay on Pseudomonas aeruginosa [4], 125 µg/mL (≈ 437 µM).
With `Fc1ccc(-c2nnc(CN3CCc4ccsc4C3)o2)cc1`, the MIC turned out to be 50 µg/mL (≈ 159 µM) in the assay with Bacillus subtilis [3]; 25 µg/mL (≈ 79.3 µM) in the assay on Staphylococcus aureus; 20 µg/mL (≈ 63.4 µM) against Candida albicans; 25 µg/mL (≈ 79.3 µM) against Escherichia coli; 60 µg/mL (≈ 190 µM) in the assay on Aspergillus niger; 100 µg/mL (≈ 317 µM) against Pseudomonas aeruginosa [4].
Turning to `Clc1cccc(Cl)c1-c1nnc(CN2CCc3ccsc3C2)o1`, the MIC was determined as 50 µg/mL (≈ 137 µM) in the assay with Bacillus subtilis [3]; 50 µg/mL (≈ 137 µM) in the assay with Staphylococcus aureus; 20 µg/mL (≈ 54.6 µM) in the assay with Candida albicans; 50 µg/mL (≈ 137 µM) in the assay with Escherichia coli; 120 µg/mL (≈ 328 µM) with Aspergillus niger; 100 µg/mL (≈ 273 µM) against Pseudomonas aeruginosa [4].
`Clc1ccccc1-c1nnc(CN2CCc3ccsc3C2)o1`: the MIC with Bacillus subtilis [3] was determined as 100 µg/mL (≈ 301 µM); against Staphylococcus aureus it was 100 µg/mL (≈ 301 µM); against Candida albicans, 80 µg/mL (≈ 241 µM); with Escherichia coli, 125 µg/mL (≈ 377 µM); against Aspergillus niger, 140 µg/mL (≈ 422 µM); in the assay with Pseudomonas aeruginosa [4] it was 200 µg/mL (≈ 603 µM).
`COc1ccc(-c2nnc(CN3CCc4ccsc4C3)o2)cc1`: the MIC with Bacillus subtilis [3] was determined as 125 µg/mL (≈ 382 µM); in the assay on Staphylococcus aureus, 100 µg/mL (≈ 305 µM); against Candida albicans it was 80 µg/mL (≈ 244 µM); with Escherichia coli, 125 µg/mL (≈ 382 µM); with Aspergillus niger, 140 µg/mL (≈ 428 µM); in the assay on Pseudomonas aeruginosa [4], 175 µg/mL (≈ 534 µM).
For the compound `c1ccc(-c2nnc(CN3CCc4ccsc4C3)o2)cc1`, the MIC against Bacillus subtilis [3] was determined as 150 µg/mL (≈ 504 µM); against Staphylococcus aureus, 125 µg/mL (≈ 420 µM); in the assay with Candida albicans, 80 µg/mL (≈ 269 µM); with Escherichia coli, 150 µg/mL (≈ 504 µM); against Aspergillus niger it was 160 µg/mL (≈ 538 µM); in the assay on Pseudomonas aeruginosa [4], 300 µg/mL (≈ 1010 µM).
Consider `Clc1ccc(COC(Cn2ccnc2)c2ccc(Cl)cc2Cl)c(Cl)c1` (stereo not given) [MICONAZOLE], for which the MIC was determined as 25 µg/mL (≈ 60.1 µM) in the assay with Candida albicans and 12.5 µg/mL (≈ 30 µM) against Aspergillus niger.
With `O=C(O)c1cn(C2CC2)c2cc(N3CCNCC3)c(F)cc2c1=O` [CIPROFLOXACIN], the MIC was 50 µg/mL (≈ 151 µM) with Staphylococcus aureus and 25 µg/mL (≈ 75.4 µM) against Escherichia coli.
As to `Clc1ccc(-c2nnc(CN3CCc4ccsc4C3)o2)cc1`, the MIC came out at 100 µg/mL (≈ 301 µM) against Bacillus subtilis [3]; 75 µg/mL (≈ 226 µM) in the assay on Staphylococcus aureus; 60 µg/mL (≈ 181 µM) against Candida albicans; 100 µg/mL (≈ 301 µM) against Escherichia coli; 100 µg/mL (≈ 301 µM) with Aspergillus niger; 250 µg/mL (≈ 753 µM) in the assay with Pseudomonas aeruginosa [4].
In the case of `CC1(C)S[C@@H]2[C@H](NC(=O)[C@H](N)c3ccccc3)C(=O)N2[C@H]1C(=O)O` [AMPICILLIN], the MIC is 250 µg/mL (≈ 715 µM) in the assay on Bacillus subtilis [3], 250 µg/mL (≈ 715 µM) against Staphylococcus aureus, 100 µg/mL (≈ 286 µM) against Escherichia coli and 100 µg/mL (≈ 286 µM) in the assay with Pseudomonas aeruginosa [4].
For the compound `Clc1ccc(-c2nnc(CN3CCc4ccsc4C3)o2)c(Cl)c1`, the MIC in the assay on Bacillus subtilis [3] stood at 75 µg/mL (≈ 205 µM); with Staphylococcus aureus, 75 µg/mL (≈ 205 µM); in the assay on Candida albicans, 20 µg/mL (≈ 54.6 µM); against Escherichia coli, 50 µg/mL (≈ 137 µM); with Aspergillus niger, 60 µg/mL (≈ 164 µM); in the assay on Pseudomonas aeruginosa [4], 125 µg/mL (≈ 341 µM).
